Results reported in ChEMBL document CHEMBL3351461, “Discovery of novel, dual mechanism ERK inhibitors by affinity selection screening of an inactive kinase” (J Med Chem, 2014).
Active and inactive are the calls of the source. The calls are words filed in the database; no cut-off is given here.

Target: Cyclin-dependent kinase 2 (Homo sapiens, UniProt P24941)
Test: Inhibition of CDK2 (unknown origin)
Conditions: not given

| IC50 | Structure (SMILES) |
| --- | --- |
| > 50 µM | CC(=O)c1ccc(N2CCN(C(=O)CN3CC[C@@H](C(=O)Nc4ccc(O)c(Cl)c4)C3)CC2)cc1 |

Target: Receptor-type tyrosine-protein kinase FLT3 (Homo sapiens, UniProt P36888)
Test: Inhibition of FLT3 (unknown origin)
Conditions: not given

| IC50 | Structure (SMILES) |
| --- | --- |
| > 30 µM | CC(=O)c1ccc(N2CCN(C(=O)CN3CC[C@@H](C(=O)Nc4ccc(O)c(Cl)c4)C3)CC2)cc1 |

Target: Ribosomal protein S6 kinase alpha-3 (Homo sapiens, UniProt P51812)
Test: Inhibition of RSK2 (unknown origin)
Conditions: not given

| IC50 | Structure (SMILES) |
| --- | --- |
| 27 µM | CC(=O)c1ccc(N2CCN(C(=O)CN3CC[C@@H](C(=O)Nc4ccc(O)c(Cl)c4)C3)CC2)cc1 |

Target: Rho-associated protein kinase 2 (Homo sapiens, UniProt O75116)
Test: Inhibition of ROCK2 (unknown origin)
Conditions: not given

Sequence of Rho-associated protein kinase 2 (O75116 whole entry): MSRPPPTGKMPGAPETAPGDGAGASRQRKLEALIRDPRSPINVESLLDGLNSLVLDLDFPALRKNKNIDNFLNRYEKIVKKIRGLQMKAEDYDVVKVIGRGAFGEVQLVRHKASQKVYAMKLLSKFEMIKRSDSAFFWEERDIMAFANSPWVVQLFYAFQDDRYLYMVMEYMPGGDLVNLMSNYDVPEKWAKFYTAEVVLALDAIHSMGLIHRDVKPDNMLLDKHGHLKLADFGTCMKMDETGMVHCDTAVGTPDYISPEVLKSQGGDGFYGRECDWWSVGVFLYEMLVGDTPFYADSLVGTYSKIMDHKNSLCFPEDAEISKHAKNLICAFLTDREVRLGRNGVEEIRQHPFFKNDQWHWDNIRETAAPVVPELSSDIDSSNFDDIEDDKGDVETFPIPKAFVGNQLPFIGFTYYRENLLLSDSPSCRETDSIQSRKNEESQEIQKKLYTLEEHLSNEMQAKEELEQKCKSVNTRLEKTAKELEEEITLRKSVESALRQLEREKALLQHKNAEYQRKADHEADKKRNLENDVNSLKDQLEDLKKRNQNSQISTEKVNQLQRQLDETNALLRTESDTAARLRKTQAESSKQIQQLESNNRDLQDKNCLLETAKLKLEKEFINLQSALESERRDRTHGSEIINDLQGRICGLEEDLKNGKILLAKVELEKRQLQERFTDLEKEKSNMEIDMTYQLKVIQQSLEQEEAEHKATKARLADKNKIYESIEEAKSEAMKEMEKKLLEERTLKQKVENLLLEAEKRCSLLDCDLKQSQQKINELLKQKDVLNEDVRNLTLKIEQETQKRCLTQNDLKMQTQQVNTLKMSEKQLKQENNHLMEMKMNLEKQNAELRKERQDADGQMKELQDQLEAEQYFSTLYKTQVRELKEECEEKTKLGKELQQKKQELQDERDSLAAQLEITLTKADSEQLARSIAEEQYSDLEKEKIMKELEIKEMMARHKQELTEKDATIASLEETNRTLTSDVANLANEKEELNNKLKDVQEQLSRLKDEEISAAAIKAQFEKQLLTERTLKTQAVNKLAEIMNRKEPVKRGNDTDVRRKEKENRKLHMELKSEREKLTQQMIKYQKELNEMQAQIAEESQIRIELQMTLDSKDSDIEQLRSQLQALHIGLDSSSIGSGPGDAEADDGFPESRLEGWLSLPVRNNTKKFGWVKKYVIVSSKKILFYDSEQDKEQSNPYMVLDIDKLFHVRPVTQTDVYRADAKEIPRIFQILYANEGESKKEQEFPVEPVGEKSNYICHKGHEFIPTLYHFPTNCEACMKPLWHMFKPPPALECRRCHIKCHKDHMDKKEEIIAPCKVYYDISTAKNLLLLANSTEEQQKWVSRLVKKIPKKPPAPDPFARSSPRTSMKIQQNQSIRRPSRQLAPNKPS

| IC50 | Structure (SMILES) |
| --- | --- |
| > 30 µM | CC(=O)c1ccc(N2CCN(C(=O)CN3CC[C@@H](C(=O)Nc4ccc(O)c(Cl)c4)C3)CC2)cc1 |

Target: Cyclin-dependent kinase 6 (Homo sapiens, UniProt Q00534)
Test: Inhibition of CDK6 (unknown origin)
Conditions: not given

Sequence of Cyclin-dependent kinase 6 (Q00534 whole entry): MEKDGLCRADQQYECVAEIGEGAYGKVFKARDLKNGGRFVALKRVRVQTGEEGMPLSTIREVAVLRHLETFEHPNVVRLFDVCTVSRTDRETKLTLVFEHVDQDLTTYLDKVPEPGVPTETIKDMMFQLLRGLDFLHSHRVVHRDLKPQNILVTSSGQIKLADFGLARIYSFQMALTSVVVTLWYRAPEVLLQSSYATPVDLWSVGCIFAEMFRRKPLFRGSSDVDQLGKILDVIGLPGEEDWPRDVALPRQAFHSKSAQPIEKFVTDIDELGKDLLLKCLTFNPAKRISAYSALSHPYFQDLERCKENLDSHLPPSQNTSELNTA

| IC50 | Structure (SMILES) |
| --- | --- |
| > 50 µM | CC(=O)c1ccc(N2CCN(C(=O)CN3CC[C@@H](C(=O)Nc4ccc(O)c(Cl)c4)C3)CC2)cc1 |

Target: Cyclin-dependent kinase 4 (Homo sapiens, UniProt P11802)
Test: Inhibition of CDK4 (unknown origin)
Conditions: not given

Sequence of Cyclin-dependent kinase 4 (P11802 whole entry): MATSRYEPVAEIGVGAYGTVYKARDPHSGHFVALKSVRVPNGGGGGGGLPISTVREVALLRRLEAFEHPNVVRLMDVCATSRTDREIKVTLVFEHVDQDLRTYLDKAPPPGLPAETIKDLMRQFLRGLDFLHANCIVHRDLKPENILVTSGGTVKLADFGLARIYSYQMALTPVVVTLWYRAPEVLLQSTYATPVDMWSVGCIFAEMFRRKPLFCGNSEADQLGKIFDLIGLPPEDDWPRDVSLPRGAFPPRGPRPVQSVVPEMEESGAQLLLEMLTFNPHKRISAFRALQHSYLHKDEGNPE

| IC50 | Structure (SMILES) |
| --- | --- |
| > 50 µM | CC(=O)c1ccc(N2CCN(C(=O)CN3CC[C@@H](C(=O)Nc4ccc(O)c(Cl)c4)C3)CC2)cc1 |

Target: Inhibitor of nuclear factor kappa-B kinase subunit beta (Homo sapiens, UniProt O14920)
Test: Inhibition of IKKbeta (unknown origin)
Conditions: not given

| IC50 | Structure (SMILES) |
| --- | --- |
| > 30 µM | CC(=O)c1ccc(N2CCN(C(=O)CN3CC[C@@H](C(=O)Nc4ccc(O)c(Cl)c4)C3)CC2)cc1 |

Target: Serine/threonine-protein kinase B-raf (Homo sapiens, UniProt P15056)
Test: Inhibition of B-RAF (unknown origin)
Conditions: not given

Sequence of Serine/threonine-protein kinase B-raf (P15056 whole entry): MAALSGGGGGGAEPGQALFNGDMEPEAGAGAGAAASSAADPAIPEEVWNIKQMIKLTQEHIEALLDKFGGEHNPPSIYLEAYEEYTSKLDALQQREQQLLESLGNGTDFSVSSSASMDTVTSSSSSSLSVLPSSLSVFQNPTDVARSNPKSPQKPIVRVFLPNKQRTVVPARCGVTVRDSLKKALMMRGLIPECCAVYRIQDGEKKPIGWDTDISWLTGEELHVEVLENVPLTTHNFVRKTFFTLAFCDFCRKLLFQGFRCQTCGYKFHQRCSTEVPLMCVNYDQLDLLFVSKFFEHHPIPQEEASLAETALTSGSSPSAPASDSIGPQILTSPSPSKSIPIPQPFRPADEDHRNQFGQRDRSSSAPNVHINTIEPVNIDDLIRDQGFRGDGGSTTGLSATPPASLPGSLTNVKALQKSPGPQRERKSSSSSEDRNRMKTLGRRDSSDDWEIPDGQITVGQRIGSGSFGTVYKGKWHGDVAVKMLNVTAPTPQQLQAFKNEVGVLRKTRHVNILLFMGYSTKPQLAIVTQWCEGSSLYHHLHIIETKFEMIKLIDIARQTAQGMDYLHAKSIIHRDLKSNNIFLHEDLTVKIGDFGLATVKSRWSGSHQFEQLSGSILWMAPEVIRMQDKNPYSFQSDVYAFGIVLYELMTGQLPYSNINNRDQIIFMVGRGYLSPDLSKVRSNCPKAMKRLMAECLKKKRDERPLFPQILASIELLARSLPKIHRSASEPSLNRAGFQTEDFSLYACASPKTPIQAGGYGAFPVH

| IC50 | Structure (SMILES) |
| --- | --- |
| > 30 µM | CC(=O)c1ccc(N2CCN(C(=O)CN3CC[C@@H](C(=O)Nc4ccc(O)c(Cl)c4)C3)CC2)cc1 |

Target: T1, Dual specificity mitogen-activated protein kinase kinase; MEK1/2 (Homo sapiens) (UniProt P36507+Q02750)
Test: Binding affinity to phosphorylated MEK (unknown origin) by temperature dependent fluorescence (TdF) assay
Conditions: not given

T1 sequence (P36507 whole entry, looked up): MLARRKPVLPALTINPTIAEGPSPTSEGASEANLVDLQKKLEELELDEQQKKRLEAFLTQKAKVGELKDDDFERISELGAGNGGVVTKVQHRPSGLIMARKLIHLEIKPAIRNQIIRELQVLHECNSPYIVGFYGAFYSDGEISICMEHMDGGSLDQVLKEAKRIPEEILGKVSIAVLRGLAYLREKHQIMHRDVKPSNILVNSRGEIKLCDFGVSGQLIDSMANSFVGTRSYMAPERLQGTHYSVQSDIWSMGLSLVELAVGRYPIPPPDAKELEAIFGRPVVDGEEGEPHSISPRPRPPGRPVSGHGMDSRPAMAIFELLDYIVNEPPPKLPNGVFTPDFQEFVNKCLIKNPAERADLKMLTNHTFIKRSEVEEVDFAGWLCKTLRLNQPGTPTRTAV
T1 sequence (Q02750 whole entry, looked up): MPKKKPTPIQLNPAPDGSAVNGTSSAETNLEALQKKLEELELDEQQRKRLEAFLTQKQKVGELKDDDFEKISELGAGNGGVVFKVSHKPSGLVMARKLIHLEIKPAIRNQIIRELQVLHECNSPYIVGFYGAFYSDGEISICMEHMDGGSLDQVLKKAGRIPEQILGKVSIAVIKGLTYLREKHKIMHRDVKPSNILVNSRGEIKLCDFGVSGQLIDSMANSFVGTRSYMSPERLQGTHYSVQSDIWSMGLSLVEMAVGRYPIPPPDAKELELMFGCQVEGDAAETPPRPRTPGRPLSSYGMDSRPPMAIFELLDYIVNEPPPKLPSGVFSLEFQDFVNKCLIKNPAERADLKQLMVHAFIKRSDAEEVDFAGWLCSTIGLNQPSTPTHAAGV

| Activity | Structure (SMILES) |
| --- | --- |
| inactive | CC(=O)c1ccc(N2CCN(C(=O)CN3CC[C@@H](C(=O)Nc4ccc(O)c(Cl)c4)C3)CC2)cc1 |

Tested on: A2058
Test: Cytotoxicity against human A2058 cells expressing BRAF mutant after 3 days by proliferation assay
Format: functional, cell-based
Conditions: A2058, 72 h
Outline: (§1)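 A2058, Colo-205 (2000 cells/well) or A375SM (1500 cells/well) in RPMI1640 with 10% FBS and penicillin–streptomycin, on collagen-coated plates. Cells attach for 2 h, then compound is added in DMSO (final 1.0% or 0.1%). Incubated 3 days at 37 °C, 5% CO2. Viability read by CellTiter-Glo luminescence.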

| Structure (SMILES) | IC50 |
| --- | --- |
| CC(=O)c1ccc(N2CCN(C(=O)CN3CC[C@@H](C(=O)Nc4ccc(O)c(Cl)c4)C3)CC2)cc1 | 28.8 µM |

Target: Tyrosine-protein kinase ABL1 (Homo sapiens, UniProt P00519)
Test: Inhibition of ABL (unknown origin)
Conditions: not given

| IC50 | Structure (SMILES) |
| --- | --- |
| > 30 µM | CC(=O)c1ccc(N2CCN(C(=O)CN3CC[C@@H](C(=O)Nc4ccc(O)c(Cl)c4)C3)CC2)cc1 |

Target: Mitogen-activated protein kinase 1 (Homo sapiens, UniProt P28482)
Test: Inhibition of activated ERK2 (unknown origin) using IMAP peptide substrate after 30 mins by activated ERK2 assay
Conditions: not given
Outline: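 IMAP fluorescence-polarization assay. Started with 1 μM substrate peptide (100 nM fluorescein-labelled) and 30 μM ATP. Run 30 min, stopped with IMAP beads, read after 30 min. N = 2.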

Sequence of Mitogen-activated protein kinase 1 (P28482 whole entry): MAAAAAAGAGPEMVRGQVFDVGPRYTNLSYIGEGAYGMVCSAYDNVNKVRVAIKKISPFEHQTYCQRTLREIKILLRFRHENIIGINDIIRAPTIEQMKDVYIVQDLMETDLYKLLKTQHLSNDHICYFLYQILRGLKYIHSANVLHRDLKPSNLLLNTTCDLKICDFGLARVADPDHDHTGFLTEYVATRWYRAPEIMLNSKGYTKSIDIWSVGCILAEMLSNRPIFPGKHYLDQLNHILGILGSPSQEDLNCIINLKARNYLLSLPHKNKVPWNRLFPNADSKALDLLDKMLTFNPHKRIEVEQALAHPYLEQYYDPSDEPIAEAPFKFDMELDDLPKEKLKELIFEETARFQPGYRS

| IC50 | Structure (SMILES) |
| --- | --- |
| 2.6 µM | CC(=O)c1ccc(N2CCN(C(=O)CN3CC[C@@H](C(=O)Nc4ccc(O)c(Cl)c4)C3)CC2)cc1 |

Target: Casein kinase I isoform delta (Homo sapiens, UniProt P48730)
Test: Inhibition of CSNK1D (unknown origin)
Conditions: not given

Sequence of Casein kinase I isoform delta (P48730 whole entry, canonical isoform): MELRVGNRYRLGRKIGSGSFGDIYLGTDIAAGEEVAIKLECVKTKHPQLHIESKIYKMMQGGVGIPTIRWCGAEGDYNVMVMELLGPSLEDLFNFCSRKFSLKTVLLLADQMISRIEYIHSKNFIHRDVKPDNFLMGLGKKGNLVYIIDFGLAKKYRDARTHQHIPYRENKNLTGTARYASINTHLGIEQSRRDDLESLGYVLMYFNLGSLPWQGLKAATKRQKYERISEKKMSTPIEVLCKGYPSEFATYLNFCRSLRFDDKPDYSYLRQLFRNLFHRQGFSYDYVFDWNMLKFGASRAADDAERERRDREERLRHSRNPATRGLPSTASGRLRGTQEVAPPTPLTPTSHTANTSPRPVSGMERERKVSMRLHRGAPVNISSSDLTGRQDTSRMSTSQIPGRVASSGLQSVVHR

| IC50 | Structure (SMILES) |
| --- | --- |
| > 30 µM | CC(=O)c1ccc(N2CCN(C(=O)CN3CC[C@@H](C(=O)Nc4ccc(O)c(Cl)c4)C3)CC2)cc1 |

Target: Ephrin type-B receptor 4 (Homo sapiens, UniProt P54760)
Test: Inhibition of EPHB4 (unknown origin)
Conditions: not given

| IC50 | Structure (SMILES) |
| --- | --- |
| > 30 µM | CC(=O)c1ccc(N2CCN(C(=O)CN3CC[C@@H](C(=O)Nc4ccc(O)c(Cl)c4)C3)CC2)cc1 |

Target: Serine/threonine-protein kinase PLK3 (Homo sapiens, UniProt Q9H4B4)
Test: Inhibition of PLK3 (unknown origin)
Conditions: not given

| IC50 | Structure (SMILES) |
| --- | --- |
| > 30 µM | CC(=O)c1ccc(N2CCN(C(=O)CN3CC[C@@H](C(=O)Nc4ccc(O)c(Cl)c4)C3)CC2)cc1 |

Target: T1, Dual specificity mitogen-activated protein kinase kinase; MEK1/2 (Homo sapiens)
Test: Binding affinity to unphosphorylated MEK (unknown origin) by temperature dependent fluorescence (TdF) assay
Conditions: not given

| Activity | Structure (SMILES) |
| --- | --- |
| inactive | CC(=O)c1ccc(N2CCN(C(=O)CN3CC[C@@H](C(=O)Nc4ccc(O)c(Cl)c4)C3)CC2)cc1 |

Target: Mitogen-activated protein kinase 3 (Homo sapiens) (UniProt P27361)
Test: Inhibition of ERK1 phosphorylation in human A2058 cells after 4 hrs by immunoblotting analysis
Format: cell-based
Conditions: not given
Outline: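 A2058 cells treated 4 h at 37 °C with 0–10000 nM compound (150, 312, 625, 1250, 2500, 5000, 10000 nM). Equal-protein lysates immunoblotted for phospho-ERK1,2 and total ERK1,2, developed by ECL. A MEK inhibitor serves as positive control.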

| inhibition | Structure (SMILES) |
| --- | --- |
| Dose-dependent effect | CC(=O)c1ccc(N2CCN(C(=O)CN3CC[C@@H](C(=O)Nc4ccc(O)c(Cl)c4)C3)CC2)cc1 |

Target: Protein kinase C alpha type (Homo sapiens, UniProt P17252)
Test: Inhibition of PKCA (unknown origin)
Conditions: not given

| IC50 | Structure (SMILES) |
| --- | --- |
| > 30 µM | CC(=O)c1ccc(N2CCN(C(=O)CN3CC[C@@H](C(=O)Nc4ccc(O)c(Cl)c4)C3)CC2)cc1 |

Tested on: not listed separately
Test: Cytotoxicity against human A375SM cells expressing BRAF mutant after 3 days by proliferation assay
Format: functional, cell-based
Conditions: A375-SM, 72 h
Outline: as §1

| Structure (SMILES) | IC50 |
| --- | --- |
| CC(=O)c1ccc(N2CCN(C(=O)CN3CC[C@@H](C(=O)Nc4ccc(O)c(Cl)c4)C3)CC2)cc1 | 11.5 µM |

Target: Serine/threonine-protein kinase 3 (Homo sapiens, UniProt Q13188)
Test: Inhibition of MST2 (unknown origin)
Conditions: not given

| IC50 | Structure (SMILES) |
| --- | --- |
| > 30 µM | CC(=O)c1ccc(N2CCN(C(=O)CN3CC[C@@H](C(=O)Nc4ccc(O)c(Cl)c4)C3)CC2)cc1 |
